Data reported in ChEMBL document CHEMBL4229449, “Synthesis and antimicrobial studies of hydrazone derivatives of 4-[3-(2,4-difluorophenyl)-4-formyl-1H-pyrazol-1-yl]benzoic acid and 4-[3-(3,4-difluorophenyl)-4-formyl-1H-pyrazol-1-yl]benzoic acid” (Bioorg Med Chem Lett, 2018).
≈ marks a conversion by molar mass, not a printed value. Calls of active or inactive are those of the source. No cut-off for these calls is given here.

Legend:
Staphylococcus aureus [1] = test: Antimicrobial activity against Staphylococcus aureus by broth microdilution method; assay type: functional
HEK293 [2] = test: Cytotoxicity against human HEK293 cells assessed as reduction in cell viability at 50 ug/ml after 24 hrs by resazurin dye based method; conditions: hek293, 24 h
In short: (§1)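 HEK-293 human embryonic kidney cells were exposed to test compounds at 25 and 50 μg/mL and incubated for 24 h. Growth inhibition was read by resazurin assay and expressed as percent cell viability.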

Bacillus subtilis = test: Antimicrobial activity against Bacillus subtilis by broth microdilution method; assay type: functional
HEK293 [3] = test: Cytotoxicity against human HEK293 cells assessed as reduction in cell viability at 25 to 50 ug/ml after 24 hrs by resazurin dye based method; conditions: hek293, 24 h; in short: as §1
Acinetobacter baumannii = test: Antimicrobial activity against Acinetobacter baumannii by broth microdilution method; assay type: functional
Klebsiella aerogenes = test: Antimicrobial activity against Enterobacter aerogenes by broth microdilution method; assay type: functional, organism-based
Pseudomonas aeruginosa = test: Antimicrobial activity against Pseudomonas aeruginosa by broth microdilution method; assay type: functional, organism-based
Staphylococcus aureus [4] = test: Antimicrobial activity against methicillin-resistant Staphylococcus aureus by broth microdilution method; assay type: functional
[5] = test system: Panel NCI-60 (60 carcinoma cell lines); test: Cytotoxicity against human NCI60 cells assessed as reduction in cell viability at 10 uM after 24 hrs by resazurin dye based method
Staphylococcus aureus [6] = test: Growth inhibition of methicillin-resistant Staphylococcus aureus LAC after 20 to 24 hrs by resazurin dye based method; assay type: functional
Staphylococcus aureus [7] = test: Growth inhibition of methicillin-sensitive Staphylococcus aureus UAMS-1 after 20 to 24 hrs by resazurin dye based method; assay type: functional

Row | Compound | MIC (Staphylococcus aureus [1]) | Activity (HEK293 [2]) [%] | MIC (Bacillus subtilis) | Activity (HEK293 [3]) | MIC (Acinetobacter baumannii) | MIC (Klebsiella aerogenes) | MIC (Pseudomonas aeruginosa) | MIC (Staphylococcus aureus [4]) | Activity [5] | MIC (Staphylococcus aureus [6]) [µg/mL] | MIC (Staphylococcus aureus [7]) [µg/mL]
1 | O=C(O)c1ccc(-n2cc(/C=N/Nc3ccccc3F)c(-c3ccc(F)c(F)c3)n2)cc1 | 12.5 µg/mL (≈ 28.6 µM) | > 80 | 12.5 µg/mL (≈ 28.6 µM) | Non-Toxic | 6.25 µg/mL (≈ 14.3 µM) | inactive | inactive | 12.5 µg/mL (≈ 28.6 µM) | Non-Toxic |  | 
2 | O=C(O)c1ccc(-n2cc(/C=N/Nc3cccc(F)c3)c(-c3ccc(F)cc3F)n2)cc1 | 25 µg/mL (≈ 57.3 µM) | > 80 | 12.5 µg/mL (≈ 28.6 µM) | Non-Toxic | 6.25 µg/mL (≈ 14.3 µM) | inactive | inactive | 25 µg/mL (≈ 57.3 µM) | Non-Toxic |  | 
3 | O=C(O)c1ccc(-n2cc(/C=N/Nc3ccc(C(F)(F)F)cc3)c(-c3ccc(F)c(F)c3)n2)cc1 | 0.78 µg/mL (≈ 1.6 µM) | > 80 | 0.78 µg/mL (≈ 1.6 µM) | Non-Toxic | 3.12 µg/mL (≈ 6.41 µM) | inactive | inactive | 0.78 µg/mL (≈ 1.6 µM) | Non-Toxic | 3.12 (≈ 6.41 µM) | 6.25 (≈ 12.8 µM)
4 | O=C(O)c1ccc(N/N=C/c2cn(-c3ccc(C(=O)O)cc3)nc2-c2ccc(F)c(F)c2)cc1 | inactive |  | inactive |  | inactive | inactive | inactive | inactive |  |  | 
5 | CN1CCN(/N=C/c2cn(-c3ccc(C(=O)O)cc3)nc2-c2ccc(F)cc2F)CC1 | inactive |  | inactive |  | inactive | inactive | inactive | inactive |  |  | 
6 | O=C(O)c1ccc(-n2cc(/C=N/Nc3c(F)c(F)cc(F)c3F)c(-c3ccc(F)cc3F)n2)cc1 | inactive |  | inactive |  | inactive | inactive | inactive | inactive |  |  | 
7 | CN1CCN(/N=C/c2cn(-c3ccc(C(=O)O)cc3)nc2-c2ccc(F)c(F)c2)CC1 | inactive |  | inactive |  | inactive | inactive | inactive | inactive |  |  | 
8 | O=C(O)c1ccc(-n2cc(/C=N/Nc3c(F)c(F)cc(F)c3F)c(-c3ccc(F)c(F)c3)n2)cc1 | 12.5 µg/mL (≈ 25.5 µM) |  | 6.25 µg/mL (≈ 12.7 µM) |  | inactive | inactive | inactive | 12.5 µg/mL (≈ 25.5 µM) |  |  | 
9 | O=C(O)c1ccc(-n2cc(/C=N/Nc3c(F)c(F)c(F)c(F)c3F)c(-c3ccc(F)cc3F)n2)cc1 | inactive |  | inactive |  | inactive | inactive | inactive | inactive |  |  | 
10 | O=C(O)c1ccc(-n2cc(/C=N/Nc3ccc(F)cc3)c(-c3ccc(F)cc3F)n2)cc1 | 25 µg/mL (≈ 57.3 µM) |  | 6.25 µg/mL (≈ 14.3 µM) |  | 6.25 µg/mL (≈ 14.3 µM) | inactive | inactive | 25 µg/mL (≈ 57.3 µM) |  |  | 
11 | O=C(O)c1ccc(-n2cc(/C=N/Nc3ccc([N+](=O)[O-])cc3)c(-c3ccc(F)cc3F)n2)cc1 | inactive |  | inactive |  | inactive | inactive | inactive | inactive |  |  | 
12 | CN[C@H](CC(C)C)C(=O)N[C@H]1C(=O)N[C@@H](CC(N)=O)C(=O)N[C@H]2C(=O)N[C@H]3C(=O)N[C@H](C(=O)N[C@H](C(=O)O)c4cc(O)cc(O)c4-c4cc3ccc4O)[C@H](O)c3ccc(c(Cl)c3)Oc3cc2cc(c3O[C@@H]2O[C@H](CO)[C@@H](O)[C@H](O)[C@H]2O[C@H]2C[C@](C)(N)[C@H](O)[C@H](C)O2)Oc2ccc(cc2Cl)[C@H]1O [VANCOMYCIN] | 6.25 µg/mL (≈ 4.31 µM) |  |  |  |  |  |  | 12.5 µg/mL (≈ 8.63 µM) |  |  | 
13 | O=C(O)c1ccc(-n2cc(/C=N/Nc3ccccc3F)c(-c3ccc(F)cc3F)n2)cc1 | 25 µg/mL (≈ 57.3 µM) | > 80 | 12.5 µg/mL (≈ 28.6 µM) | Non-Toxic | 12.5 µg/mL (≈ 28.6 µM) | inactive | inactive | 25 µg/mL (≈ 57.3 µM) | Non-Toxic |  | 
14 | O=C(O)c1ccc(-n2cc(/C=N/Nc3cccc(C(=O)O)c3)c(-c3ccc(F)cc3F)n2)cc1 | inactive |  | inactive |  | inactive | inactive | inactive | inactive |  |  | 
15 | O=C(O)c1ccc(-n2cc(/C=N/Nc3ccccc3)c(-c3ccc(F)cc3F)n2)cc1 | 25 µg/mL (≈ 59.8 µM) | > 80 | 25 µg/mL (≈ 59.8 µM) | Non-Toxic | 25 µg/mL (≈ 59.8 µM) | inactive | inactive | 25 µg/mL (≈ 59.8 µM) | Non-Toxic |  | 
